# From ChEMBL document CHEMBL4118248, “Small Molecule Proprotein Convertase Subtilisin/Kexin Type 9 (PCSK9) Inhibitors: Hit to Lead Optimization of Systemic Agents” (J Med Chem, 2018)
# Columns and labels:
# [1] = Permeability from basolateral to apical side in MDCK cells harboring MDR1; assay type: ADME, cell-based, Canis lupus familiaris; conditions: dog, read-out: permeability
# How it was run: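 Bidirectional permeability across MDR1-transfected MDCK monolayers, apical-to-basolateral and basolateral-to-apical; Papp reported in 10^-6 cm/s.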
# Rattus norvegicus [2] = test: Reduction in total cholesterol level in Crl:CD(SD) rat at 50 mg/kg/day, po daily via gavage for 14 days measured on day 15 post last dose relative to control; assay type: functional; parameters: scale not given: the % may be the effect or the level left
# Bone marrow cell = test: Cytotoxicity against rat bone marrow cells assessed as reduction in cell viability after 72 hrs by CellTiter-Glo assay; assay type: cell-based
# 80S Ribosome = test: Binding affinity to 80S ribosome in human HuH7 cells assessed as inhibition of PCSK9 mRNA translation after overnight incubation by ELISA; assay type: cell-based; conditions: huh-7
# How it was run: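 Huh7 cells kept in high-glucose DMEM, 10% BSA-free FBS, 2 mM L-glutamine, pen/strep at 37 °C, 5% CO2. Plated 7,500/well with compound or vehicle and incubated overnight (16-20 h). Secreted PCSK9 in the medium read by AlphaLISA: two antibodies to different mature-PCSK9 epitopes, biotinylated antibody 3 nM final, acceptor beads 10 µg/mL, 0.5 h rt; streptavidin donor beads 40 µg/mL, 1 h rt.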
# Rattus norvegicus [3] = test: Toxicity in Crl:CD(SD) rat assessed as decrease in total T cells at 50 mg/kg/day, po daily via gavage for 14 days measured on day 15 post last dose relative to control; assay type: organism-based; parameters: scale not given: the % may be the effect or the level left; conditions: in vivo, 336 h
# [4] = Total Cmax in Crl:CD(SD) rat at 15 mg/kg/day, po daily via gavage for 14 days measured on day 14 post last dose up to 24 hrs; assay type: ADME, organism-based; parameters: dose 15 mg/kg/day, route oral; conditions: in vivo
# IEC-6 = test: Cytotoxicity against rat IEC-6 cells assessed as reduction in cell viability after 3 days by CellTiter-Glo assay; assay type: cell-based; conditions: IEC-6, 72 h
# How it was run: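 Rat intestinal epithelial IEC-6 cells; viability read by CellTiter-Glo ATP luminescence.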
# [5] = Intrinsic clearance in rat liver microsomes; assay type: ADME, microsome; conditions: read-out: CLH
# [6] = Fraction unbound in rat plasma; assay type: ADME, cell-free
# How it was run: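 Unbound fraction measured in rat plasma.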
# Rattus norvegicus [7] = test: Toxicity in Crl:CD(SD) rat assessed as decrease in basophils at 50 mg/kg/day, po daily via gavage for 14 days measured on day 15 post last dose relative to control; assay type: organism-based; parameters: scale not given: the % may be the effect or the level left; conditions: in vivo, 336 h
# Rattus norvegicus [8] = test: Toxicity in Crl:CD(SD) rat assessed as decrease in proliferating erythroid cells at 50 mg/kg/day, po daily via gavage for 14 days measured on day 15 post last dose relative to control; assay type: organism-based; parameters: scale not given: the % may be the effect or the level left; conditions: in vivo, 336 h
structure (smiles),measurement,setting,value
O=C(c1ccc(-n2nnc3cccnc32)cc1)N(c1ncccc1Cl)[C@@H]1CCCNC1,Papp B→A,[1],20.6 ×10⁻⁶ cm/s
same,Activity,Rattus norvegicus [2],30%
same,IC50,Bone marrow cell,1200 to 2900 nM
same,IC50,80S Ribosome,820 nM
same,Activity,Rattus norvegicus [3],54%
same,Cmax,[4],1640 ng/mL
same,IC50,IEC-6,> 20000 nM
same,microsomal CLint,[5],18.2 µL/min/mg
same,fraction unbound,[6],0.2
same,Activity,Rattus norvegicus [7],100%
same,Activity,Rattus norvegicus [8],32.9%
